Reference: ChEMBL document CHEMBL1131454 (J Med Chem, 1998)

Experiments:
[1] = target: T1, Progesterone receptor (Homo sapiens) (UniProt P06401); experiment: Human progesterone receptor (hPR) antagonist efficacy was determined as a function (%) of maximal inhibition of progesterone at EC50 value.; type: functional
T1 sequence (whole entry): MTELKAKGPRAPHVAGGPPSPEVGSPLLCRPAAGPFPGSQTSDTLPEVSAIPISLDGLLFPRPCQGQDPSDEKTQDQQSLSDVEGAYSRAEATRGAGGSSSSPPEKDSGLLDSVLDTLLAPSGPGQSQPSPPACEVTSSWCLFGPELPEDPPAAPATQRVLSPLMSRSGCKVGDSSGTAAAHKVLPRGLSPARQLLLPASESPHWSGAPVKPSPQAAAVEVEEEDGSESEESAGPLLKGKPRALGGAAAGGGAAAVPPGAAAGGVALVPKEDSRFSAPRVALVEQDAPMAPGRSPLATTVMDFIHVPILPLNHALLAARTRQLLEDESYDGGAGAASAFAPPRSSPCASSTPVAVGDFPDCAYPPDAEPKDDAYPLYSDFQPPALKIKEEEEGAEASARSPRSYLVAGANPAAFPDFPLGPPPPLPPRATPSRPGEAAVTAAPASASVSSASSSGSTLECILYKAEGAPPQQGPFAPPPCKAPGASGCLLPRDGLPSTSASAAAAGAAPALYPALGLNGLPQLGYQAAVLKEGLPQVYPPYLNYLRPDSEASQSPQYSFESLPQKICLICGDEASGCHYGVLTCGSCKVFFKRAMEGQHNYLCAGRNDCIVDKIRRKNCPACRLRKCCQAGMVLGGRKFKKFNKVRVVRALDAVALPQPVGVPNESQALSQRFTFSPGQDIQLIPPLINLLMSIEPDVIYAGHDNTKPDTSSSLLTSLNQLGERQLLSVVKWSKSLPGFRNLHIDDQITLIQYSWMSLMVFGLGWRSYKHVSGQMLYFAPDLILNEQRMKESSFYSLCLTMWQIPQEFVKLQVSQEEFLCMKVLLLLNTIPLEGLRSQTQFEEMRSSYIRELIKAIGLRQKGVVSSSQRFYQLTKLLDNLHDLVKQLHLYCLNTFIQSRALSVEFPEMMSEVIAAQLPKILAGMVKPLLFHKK
How it was run: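 hPR antagonist-mode cotransfection in CV-1 cells transiently transfected by calcium phosphate coprecipitation with hPR plasmid, MTV-LUC reporter, pRS-β-Gal and filler DNA. […] Values come from one, two, or at least three experiments in triplicate.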

Estrogen receptor = Estrogen receptor (Homo sapiens, UniProt Q92731+P03372); experiment: Antagonistic activity was determined in Human estrogen receptor(hER) of CV-1 cells in cotransfection assay.; type: functional, cell-based
Androgen receptor = target: T2, Androgen receptor (Homo sapiens, UniProt P10275)
T2 sequence (P10275 whole entry): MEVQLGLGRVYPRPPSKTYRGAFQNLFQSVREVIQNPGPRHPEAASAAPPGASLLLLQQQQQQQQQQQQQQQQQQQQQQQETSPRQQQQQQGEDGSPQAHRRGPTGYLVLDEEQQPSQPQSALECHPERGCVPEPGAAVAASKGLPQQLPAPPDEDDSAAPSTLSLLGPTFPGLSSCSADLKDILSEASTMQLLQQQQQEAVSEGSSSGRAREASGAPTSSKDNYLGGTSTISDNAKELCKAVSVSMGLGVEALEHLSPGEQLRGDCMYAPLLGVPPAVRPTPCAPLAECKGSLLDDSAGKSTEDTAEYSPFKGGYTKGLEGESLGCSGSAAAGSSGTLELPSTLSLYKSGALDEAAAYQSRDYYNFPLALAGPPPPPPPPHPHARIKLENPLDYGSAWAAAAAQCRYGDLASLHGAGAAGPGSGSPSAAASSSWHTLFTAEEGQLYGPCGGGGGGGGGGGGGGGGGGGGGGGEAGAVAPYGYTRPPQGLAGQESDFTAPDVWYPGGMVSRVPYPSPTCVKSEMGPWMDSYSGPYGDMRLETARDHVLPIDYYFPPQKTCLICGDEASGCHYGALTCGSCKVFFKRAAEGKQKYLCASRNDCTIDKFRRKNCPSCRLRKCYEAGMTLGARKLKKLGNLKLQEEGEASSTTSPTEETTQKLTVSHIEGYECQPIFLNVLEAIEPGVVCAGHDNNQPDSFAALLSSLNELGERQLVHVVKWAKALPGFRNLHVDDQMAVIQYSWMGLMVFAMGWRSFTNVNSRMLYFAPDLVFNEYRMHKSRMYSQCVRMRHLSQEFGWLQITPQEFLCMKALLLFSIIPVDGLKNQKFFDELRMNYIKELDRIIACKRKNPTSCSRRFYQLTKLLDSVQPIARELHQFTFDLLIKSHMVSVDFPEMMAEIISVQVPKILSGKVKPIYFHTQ

Progesterone receptor = target: T3, Progesterone receptor (Homo sapiens, UniProt P06401); experiment: The binding affinity on Human progesterone receptor (hPR-A) using progesterone as radioligand.
T3 sequence (P06401 whole entry): T1 sequence (whole entry)

Glucocorticoid receptor [2] = target: T4, Glucocorticoid receptor (Homo sapiens, UniProt P04150)
T4 sequence (P04150 whole entry): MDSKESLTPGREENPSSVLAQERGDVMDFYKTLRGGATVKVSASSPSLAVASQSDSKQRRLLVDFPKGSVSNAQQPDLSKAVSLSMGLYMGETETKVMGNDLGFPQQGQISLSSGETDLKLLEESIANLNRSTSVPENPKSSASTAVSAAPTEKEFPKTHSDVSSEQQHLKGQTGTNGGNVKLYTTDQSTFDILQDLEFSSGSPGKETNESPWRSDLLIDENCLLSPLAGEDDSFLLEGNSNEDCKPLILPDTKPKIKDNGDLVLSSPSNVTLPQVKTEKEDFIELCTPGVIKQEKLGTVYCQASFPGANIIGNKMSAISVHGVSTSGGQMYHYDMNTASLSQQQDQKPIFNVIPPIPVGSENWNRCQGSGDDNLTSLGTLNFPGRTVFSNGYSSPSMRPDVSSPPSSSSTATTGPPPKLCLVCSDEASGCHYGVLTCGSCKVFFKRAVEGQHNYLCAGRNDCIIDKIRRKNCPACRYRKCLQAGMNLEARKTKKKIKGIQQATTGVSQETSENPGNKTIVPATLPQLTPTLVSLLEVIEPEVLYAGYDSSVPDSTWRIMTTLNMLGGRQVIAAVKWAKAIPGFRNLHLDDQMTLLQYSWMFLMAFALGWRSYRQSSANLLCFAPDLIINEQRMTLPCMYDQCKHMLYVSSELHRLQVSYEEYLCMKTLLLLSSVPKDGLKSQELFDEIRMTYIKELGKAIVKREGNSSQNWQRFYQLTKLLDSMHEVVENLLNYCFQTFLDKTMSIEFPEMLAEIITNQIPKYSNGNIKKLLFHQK

Glucocorticoid receptor [3] = target: T4, Glucocorticoid receptor; remark: listed apart in the source

Compound	Efficacy [1] [%]	IC50 (Estrogen receptor) [nM]	Ki (Androgen receptor) [nM]	Ki (Progesterone receptor) [nM]	Ki (Glucocorticoid receptor [2]) [nM]	IC50 (Glucocorticoid receptor [3]) [nM]
CC1=CC(C)(C)Nc2ccc3c(c21)C(c1ccc(Cl)cc1)Oc1ccccc1-3 (configuration not stated)	31	1803	2680	0.7	152	339
CC1=CC(C)(C)Nc2ccc3c(c21)C(c1cccc(Cl)c1)Oc1ccccc1-3 (configuration not stated)	37	1480	1530	0.43	58	136
CC1=CC(C)(C)Nc2ccc3c(c21)C(c1cc(C)cc(Br)c1)Oc1ccccc1-3 (configuration not stated)	31	1037	3500	0.87	42	166
CC1=CC(C)(C)Nc2ccc3c(c21)C(c1cccc(Br)c1)Oc1ccccc1-3 (configuration not stated)	41	1095	2140	1.1	34	266
CC1=CC(C)(C)Nc2ccc3c(c21)C(c1ccc(C)cc1)Oc1ccccc1-3 (configuration not stated)	38	2395	2330	2.3	80	294
CC1=CC(C)(C)Nc2ccc3c(c21)C(c1cc(Cl)cc(Cl)c1)Oc1ccccc1-3 (configuration not stated)	< 20	> 10000	2580	1.7	100	225

Other lines, results leading:

Efficacy [1] [%]	IC50 (Estrogen receptor) [nM]	Ki (Androgen receptor) [nM]	Ki (Progesterone receptor) [nM]	Ki (Glucocorticoid receptor [2]) [nM]	IC50 (Glucocorticoid receptor [3]) [nM]	Compound
< 20	1449	1460	0.41	39	171	CC1=CC(C)(C)Nc2ccc3c(c21)C(c1ccc(Cl)c(F)c1)Oc1ccccc1-3 (configuration not stated)
42	2632	5830	3.4	59	80	CC1=CC(C)(C)Nc2ccc3c(c21)C(c1ccc(Cl)c(Cl)c1)Oc1ccccc1-3 (configuration not stated)
< 20	1537	795	2.6	44	505	CC1=CC(C)(C)Nc2ccc3c(c21)C(c1cccc(C(F)(F)F)c1)Oc1ccccc1-3 (configuration not stated)
< 20	1449	1580	1.8	60	185	CC1=CC(C)(C)Nc2ccc3c(c21)C(c1ccc(C)c(F)c1)Oc1ccccc1-3 (configuration not stated)
42	> 10000	> 10000	0.55	67	115	CC1=CC(C)(C)Nc2ccc3c(c21)C(c1ccc(Br)cc1)Oc1ccccc1-3 (configuration not stated)
< 20	1220	1860	1.2	147	275	CC1=CC(C)(C)Nc2ccc3c(c21)C(c1ccc(Cl)c(C)c1)Oc1ccccc1-3 (configuration not stated)
